Measured values published in ChEMBL document CHEMBL1139418, “Synthesis and SAR of novel parenteral anti-pseudomonal cephalosporins: discovery of FR264205” (Bioorg Med Chem Lett, 2008).
Values after ≈ are worked out from the molar mass of the structure shown.

Assays:
Pseudomonas aeruginosa [1] = experiment: Antipseudomonal activity against Pseudomonas aeruginosa class C AmpC(1d) beta-lactamase-induced clinical isolate FP1380 by CLSI method; format: functional; conditions: 24 h
Pseudomonas aeruginosa [2] = experiment: Antipseudomonal activity against Pseudomonas aeruginosa class A TEM beta-lactamase-induced clinical isolate FP2056 by CLSI method; format: functional
Pseudomonas aeruginosa [3] = experiment: Antipseudomonal activity against Pseudomonas aeruginosa clinical isolates by CLSI method; format: functional
Pseudomonas aeruginosa [4] = experiment: Outer-membrane permeability assessed as ratio of MIC for Pseudomonas aeruginosa in absence of DEAE-dextran to MIC for Pseudomonas aeruginosa in presence of DEAE-dextran; format: functional
Outline: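 MIC per CLSI method, measured for each strain with and without the outer-membrane permeabilizer DEAE-dextran. Permeability index is the ratio of MIC without additive to MIC with additive.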

Mus musculus = experiment: Induction of convulsion in intracerebroventricular dosed mouse; format: organism-based; conditions: in vivo, icv_or_intrathecal
[5] = Pseudomonas aeruginosa, read-out: MIC50

Row | SMILES | MIC (Pseudomonas aeruginosa [1]) [µg/mL] | MIC (Pseudomonas aeruginosa [2]) [µg/mL] | MIC50 (Pseudomonas aeruginosa [3]; [5]) [µg/mL] | MIC50 (Pseudomonas aeruginosa [3]) [µg/mL] | Ratio (Pseudomonas aeruginosa [4]) | ED50 (Mus musculus) [µg]
1 | CC(C)(O/N=C(\C(=O)N[C@@H]1C(=O)N2C(C(=O)[O-])=C(C[n+]3cccc(N)c3)CS[C@H]12)c1nsc(N)n1)C(=O)O | 32 (≈ 56.9 µM) | 1 (≈ 1.78 µM) | 1 (≈ 1.78 µM) | – | 32 | –
2 | CO/N=C(/C(=O)N[C@@H]1C(=O)N2C(C(=O)[O-])=C(C[n+]3ccn4ncccc43)CS[C@H]12)c1nsc(N)n1 | 32 (≈ 62.1 µM) | 2 (≈ 3.88 µM) | 2 (≈ 3.88 µM) | – | – | 230
3 | CC(C)(O/N=C(\C(=O)N[C@@H]1C(=O)N2C(C(=O)O)=C(C[n+]3ccc4n3CCN4)CS[C@H]12)c1nsc(N)n1)C(=O)O.O=S(=O)([O-])O | 16 | 1 | 1 | – | – | –
4 | Cn1c(N)c(CN)c[n+]1CC1=C(C(=O)[O-])N2C(=O)[C@@H](NC(=O)/C(=N\OC(C)(C)C(=O)O)c3nsc(N)n3)[C@H]2SC1 | 8 (≈ 13.5 µM) | 0.5 (≈ 0.841 µM) | 0.5 (≈ 0.841 µM) | – | – | 39.3
5 | Cn1c(N)cc[n+]1CC1=C(C(=O)[O-])N2C(=O)[C@@H](NC(=O)/C(=N\OC(C)(C)C(=O)O)c3nsc(N)n3)[C@H]2SC1 | 32 (≈ 56.6 µM) | 1 (≈ 1.77 µM) | 1 (≈ 1.77 µM) | – | – | –
6 | CC(C)(O/N=C(\C(=O)N[C@@H]1C(=O)N2C(C(=O)[O-])=C(C[n+]3ccc(N)n3CCO)CS[C@H]12)c1nsc(N)n1)C(=O)O.Cl | 16 | 1 | 1 | – | 64 | 46.9
7 | CC(C)(O/N=C(\C(=O)N[C@@H]1C(=O)N2C(C(=O)[O-])=C(C[n+]3ccccc3)CS[C@H]12)c1nsc(N)n1)C(=O)O | 32 (≈ 58.4 µM) | 1 (≈ 1.83 µM) | 2 (≈ 3.65 µM) | – | – | –
8 | CC(C)(O/N=C(\C(=O)N[C@@H]1C(=O)N2C(C(=O)[O-])=C(C[n+]3ccccc3)CS[C@H]12)c1csc(N)n1)C(=O)O [CEFTAZIDIME] | 128 (≈ 234 µM) | 2 (≈ 3.66 µM) | 2 (≈ 3.66 µM) | – | – | 71
9 | Cn1c(N)c(NC(=O)NCCN)c[n+]1CC1=C(C(=O)O)N2C(=O)[C@@H](NC(=O)/C(=N\OC(C)(C)C(=O)[O-])c3nsc(N)n3)[C@H]2SC1 [CEFTOLOZANE] | 2 (≈ 3 µM) | 0.5 (≈ 0.75 µM) | 0.5 (≈ 0.75 µM) | – | – | 428

Further compounds by falling MIC (Pseudomonas aeruginosa [1]), results first:

Row | MIC (Pseudomonas aeruginosa [1]) [µg/mL] | MIC (Pseudomonas aeruginosa [2]) [µg/mL] | MIC50 (Pseudomonas aeruginosa [3]; [5]) [µg/mL] | MIC50 (Pseudomonas aeruginosa [3]) [µg/mL] | SMILES | Ratio (Pseudomonas aeruginosa [4]) | ED50 (Mus musculus) [µg]
10 | 8 (≈ 13.1 µM) | 1 (≈ 1.63 µM) | 1 (≈ 1.63 µM) | – | CC(C)(O/N=C(\C(=O)N[C@@H]1C(=O)N2C(C(=O)[O-])=C(C[n+]3ccc(N)n3CCCF)CS[C@H]12)c1nsc(N)n1)C(=O)O | – | –
11 | 8 (≈ 13.2 µM) | 1 (≈ 1.65 µM) | 1 (≈ 1.65 µM) | – | CC(C)(O/N=C(\C(=O)N[C@@H]1C(=O)N2C(C(=O)[O-])=C(C[n+]3cccc(NC(=N)N)c3)CS[C@H]12)c1nsc(N)n1)C(=O)O | 16 | –
12 | 4 (≈ 6.77 µM) | 1 (≈ 1.69 µM) | 1 (≈ 1.69 µM) | – | CC(C)(O/N=C(\C(=O)N[C@@H]1C(=O)N2C(C(=O)[O-])=C(C[n+]3ccc(CCN)cc3)CS[C@H]12)c1nsc(N)n1)C(=O)O | 8 | –
13 | 4 | 1 | 1 | – | CC(C)(O/N=C(\C(=O)N[C@@H]1C(=O)N2C(C(=O)O)=C(C[n+]3ccc4n3CCCN4)CS[C@H]12)c1nsc(N)n1)C(=O)O.O=S(=O)([O-])O | – | –
14 | 2 (≈ 3.14 µM) | 0.5 (≈ 0.784 µM) | 0.5 (≈ 0.784 µM) | – | Cn1c(N)c(NC(=O)CN)c[n+]1CC1=C(C(=O)[O-])N2C(=O)[C@@H](NC(=O)/C(=N\OC(C)(C)C(=O)O)c3nsc(N)n3)[C@H]2SC1 | – | > 200
15 | 2 (≈ 3.22 µM) | 1 (≈ 1.61 µM) | 0.5 (≈ 0.806 µM) | – | Cn1c(N)c(/C=C/CN)c[n+]1CC1=C(C(=O)[O-])N2C(=O)[C@@H](NC(=O)/C(=N\OC(C)(C)C(=O)O)c3nsc(N)n3)[C@H]2SC1 | – | 122
16 | 1 (≈ 1.57 µM) | 0.5 (≈ 0.785 µM) | 0.5 (≈ 0.785 µM) | 0.5 (≈ 0.785 µM) | Cn1c(N)c(CNC(=N)N)c[n+]1CC1=C(C(=O)[O-])N2C(=O)[C@@H](NC(=O)/C(=N\OC(C)(C)C(=O)O)c3nsc(N)n3)[C@H]2SC1 | – | 4.69
